# The list is not random: actives were taken first. Their share in the collection is about 3.5%.
# STAT1 activator: STAT1 signaling activation; NIH 3T3 STAT1-luciferase reporter, IFN-gamma, luminescence; 100% = IFN-gamma alone, no compound; activation (% of control), % at 5.5 µM; 2.6% of 200,000 active; AID 932;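 active means activation above the screen-wide mean activation plus 3 SD, cut at about 130% in these data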
# APP 5'UTR act: activates APP 5'UTR luciferase reporter; AID 1276; SH-SY5Y APP 5'UTR luciferase reporter, luminescence; zero percent = DMSO vehicle wells; 1% of 190,000 active; activation, % at 2 µM;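 active means activation above a set limit, based on mean plus 3 SD of controls, cut at about 140% in these data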
# Pf gametocyte: P. falciparum stage V gametocyte viability inhibition; 0.065% of 150,000 active; inhibition, % at 10.9 µM; P. falciparum stage V gametocytes, ATP luminescence, 24 h;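 active means inhibition above the mean plus 3 SD of compounds within the control limits, set per campaign, cut at about 38% in these data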
# FLuc inh counter: inhibits firefly luciferase, flagging false hits in luciferase inhibition screens. inhibition, % at 10 µM. ATPLite firefly luciferase biochemical luminescence, 10 min. 1.5% of 200,000 active;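 active means inhibition above about 50% when tested at 10 µM, limit read from the data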
# Target sequence (P08659 whole entry, looked up): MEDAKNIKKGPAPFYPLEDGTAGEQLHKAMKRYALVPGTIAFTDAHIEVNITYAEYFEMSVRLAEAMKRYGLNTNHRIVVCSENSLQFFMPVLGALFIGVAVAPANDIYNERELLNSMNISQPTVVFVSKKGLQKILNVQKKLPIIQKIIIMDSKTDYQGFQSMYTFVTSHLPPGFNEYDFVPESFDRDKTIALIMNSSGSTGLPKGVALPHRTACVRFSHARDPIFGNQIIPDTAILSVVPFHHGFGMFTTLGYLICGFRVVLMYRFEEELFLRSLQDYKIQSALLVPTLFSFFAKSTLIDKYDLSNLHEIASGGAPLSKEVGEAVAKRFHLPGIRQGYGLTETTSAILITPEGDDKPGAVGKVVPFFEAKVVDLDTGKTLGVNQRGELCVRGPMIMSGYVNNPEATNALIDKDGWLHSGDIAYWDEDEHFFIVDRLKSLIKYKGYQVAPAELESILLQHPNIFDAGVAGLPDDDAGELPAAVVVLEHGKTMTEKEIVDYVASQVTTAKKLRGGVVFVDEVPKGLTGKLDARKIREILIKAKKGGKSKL
# FLuc stim CS: affects firefly luciferase, flagging false hits in luciferase stimulation screens; ATPlite luciferase biochemical, luminescence, 10 min; 0 = ATP-free wells, 1 = DMSO control; 200,000 tested, under 10 active; AID 1027; activation factor at 10 µM;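 active means luciferase activation factor, scaled between plate controls, of at least 2 with compound at 10 µM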
#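 System: luciferase plus luciferin reagent, cell-free; medium: PBS as buffer for the ATP substrate; dosing: test compounds dosed from 2 mM stocks in 100% DMSO; timing: 10 min post-reagent at room temperature; measured by: luminescence measurement of luciferase light output; evaluation: luciferase activation, seen as luminescence increase over controls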
# NF-kB expr up: compounds increasing NF-kB expression in human neuronal cells; fold change at 12.5 µM; 1.6% of 190,000 active; NF-kB reporter expression; stronger effect = higher value; AID 1239; in the data active means fold change above about 3.3
# A number is an active result; – = inactive; · = not tested or not shown.
SMILES,STAT1 activator,APP 5'UTR act,Pf gametocyte,FLuc inh counter,FLuc stim CS,NF-kB expr up
Cc1ccc(-c2nc(-c3ccccn3)sc2CC(=O)O)cc1,·,·,–,·,·,·
O=c1c2ccccc2nc2c3ccccc3cnn12,134,–,·,–,–,–
Cc1cccc(NC(=O)C(=O)NCc2ccc3c(c2)OCO3)c1C,–,–,–,–,–,–
Cc1csc2ncnc(N3CCN(C(=O)Nc4ccc(OC(F)(F)F)cc4)CC3)c12,·,·,–,·,·,·
CCOC(=O)c1nn(-c2ccc3c(c2)OCCO3)cc1O,–,158,–,84,–,–
Cc1ccc(S(=O)(=O)N2CCCC2c2nc3ccccc3s2)cc1 (centres undefined),–,–,–,–,–,–
COc1ccc(C(=O)c2c[nH]c(C(=O)NCCCN3CCOCC3)c2)cc1,–,–,–,–,–,–
N/C(=N\OCc1ccccc1)c1nonc1N,129,–,–,–,–,–
O=C(NNC(=O)c1ccc([N+](=O)[O-])o1)c1ccccc1,–,–,–,–,–,–
CCn1c(SCC(=O)NC2CCS(=O)(=O)C2)nnc1-c1ccccc1 (centres undefined),–,–,–,–,–,–
O=C(CSc1nnc(NC(=O)c2ccco2)s1)Nc1ccc(F)cc1,–,–,–,–,–,–
CC(C)C(=O)Nc1ccc2c(c1)nc1n2CCSC1,–,–,–,–,–,–
O=C(CSc1ccc(Cl)cc1)Nc1cccc(-c2nc3ccccc3[nH]2)c1,–,–,–,–,–,–
CCN(CC)C(=O)c1ccc(-c2nnc(OC)c3ccccc23)cc1,·,·,–,·,·,·
COc1ccc(C(=O)NCCc2c[nH]c3ccccc23)cc1[N+](=O)[O-],·,·,–,·,·,·
Cc1c(/C=C/C(=O)c2ccccc2)cnn1C,–,–,–,–,–,–
Cn1nnnc1NCc1ccccc1F,·,·,–,·,·,·
CCOC(=O)n1ccc(C(=O)Nc2ccccc2F)n1,–,–,–,–,–,–
O=C1C2C3C=CC(C4CC34)C2C(=O)N1/N=C/c1ccc([N+](=O)[O-])s1 (centres undefined),–,–,·,–,–,–
O=C(Nc1nnc(SCC(=O)N2CCOCC2)s1)c1ccccc1,–,–,–,92,–,–
CCC(C)c1ccc(NC(=O)c2cccnc2)cc1 (centres undefined),133,–,·,–,–,3.9
CN(C)c1ccc(N/C=C/C(=O)c2ccco2)cc1,–,·,–,96,–,–
COCC(C)N=C1NN=C(c2cc(C)n(Cc3ccccc3Cl)c2C)CS1 (centres undefined),–,–,–,54.1,–,–
Nc1nn2cc(-c3ccccc3)nc2c2ccccc12,143.4,197.7,–,84.6,–,–
O=C(Nc1ccc2oc(-c3ccc(Cl)c(Cl)c3)nc2c1)c1ncn[nH]1,–,–,·,–,–,–
SMILES,STAT1 activator,APP 5'UTR act,Pf gametocyte,FLuc inh counter,FLuc stim CS,NF-kB expr up
Oc1ccc(CN2CCN(Cc3ccccc3)CC2)c2cccnc12,–,–,–,·,·,6
CC(C)c1ccc(/C=C/C(=O)NC2=NCCS2)cc1,–,222,·,67,–,–
Cc1scc(C(=O)N/N=C/c2ccsc2)c1C,140,–,–,84,–,4.6
CN(C)c1ccccc1C(=O)c1ccccc1N(C)C,132,–,·,–,–,–
Cc1nc2ccccc2nc(C)c1=NO,138,–,·,–,–,–
c1ccc2[nH]c(-c3cscn3)nc2c1,–,–,·,–,–,–
COc1cccc([C@@H]2CC=C(C(=O)O)[C@H](c3cccc(Cl)c3)N2S(=O)(=O)c2ccc(C)cc2)c1,·,·,–,·,·,·
N#CC(Cc1ccccc1)(Cc1ccccc1)C(=O)NN,·,·,–,·,·,·
CCN(CC)C(=O)Oc1ccc2c(=O)c(-c3ccc(OC)cc3)c(C)oc2c1,–,–,–,–,–,–
COc1cc(-c2cc(C(=O)N3CCN(c4ccccn4)CC3)c3ccccc3n2)cc(OC)c1OC,–,–,–,·,·,–
COCc1cc(C)nc2sc(C(=O)Nc3nccs3)c(N)c12,132,–,·,–,–,–
O=C(Nc1cnn(C23CC4CC(CC(C4)C2)C3)c1)c1cnn2cccnc12,–,–,–,67,–,–
COc1ccc(-c2nc3ccc(N4CCN(C)CC4)cc3c(=O)[nH]2)cc1,130,–,–,–,–,–
COc1ccc(-c2cc(C(=O)N3CCN(c4ccccn4)CC3)c3ccccc3n2)cc1,–,–,·,80,–,–
Cc1ccccc1C(=O)N1CCC(C(=O)Nc2ccc3c(c2)OCCO3)CC1,–,–,·,–,–,–
O=C1c2ccccc2-c2nnc(-c3ccc(F)cc3)cc21,–,144,·,79,–,4.5
CC1CN(S(=O)(=O)c2ccc(C(=O)Nc3ccc(S(=O)(=O)Nc4ncccn4)cc3)cc2)CC(C)O1 (centres undefined),–,–,–,–,–,–
Fc1ccccc1-c1nc2ccccc2[nH]1,134,–,–,55,–,–
C(=N\NCc1ccccc1)/c1ccc2ncccc2c1,·,·,–,·,·,·
CCc1nc(NC(=O)NS(=O)(=O)c2ccccc2C(=O)OC)nc(OC)n1,–,–,–,–,–,–
CCOC(=O)c1[nH]c2cc(OC)c(OC)cc2c1N,–,–,–,–,–,–
O=c1c2sc(-c3ccccc3)cc2nc2n1CCCCC2,·,·,–,·,·,·
Cc1cn2nc(N)c3ccccc3c2n1,–,–,·,–,–,–
CCOc1ccc(NC(=O)CN2C(=O)c3cccc4cccc2c34)cc1,·,·,–,·,·,·
CC(=O)Oc1ccc2c(=O)c(-c3nc4ccccc4s3)coc2c1,–,196.2,–,79.7,–,–
SMILES,STAT1 activator,APP 5'UTR act,Pf gametocyte,FLuc inh counter,FLuc stim CS,NF-kB expr up
CCOc1ccc(-c2cc(C(=O)N3CCN(c4ccccn4)CC3)c3ccccc3n2)cc1,–,–,·,90,–,–
CC(=O)Nc1cccc(-c2nc3ccccc3o2)c1,·,·,–,·,·,·
O=c1c2cccc3c2c(nn1CN1CCOCC1)-c1ccccc1-3,–,–,·,–,–,–
COc1ccc(NC(=O)C(Cc2cc(C)cc(C)c2)C(C)C(=O)O)cc1 (centres undefined),·,·,–,·,·,·
Cc1nc(SCC(O)CO)c([N+](=O)[O-])[nH]1 (centres undefined),–,–,–,–,–,3.5
CC(=O)c1ccc(NC(=O)Nc2ccc3c(c2)nc(C)n3C)cc1,–,–,–,–,–,–
Cc1ccc(SC(C)C(=O)Nc2ccc(S(=O)(=O)N3CCOCC3)cc2)cc1 (centres undefined),–,–,–,–,–,–
Cc1ccccc1NC(=S)N(CCN(C)C)C(C)c1cccnc1 (centres undefined),–,–,–,–,–,–
Cc1ccc(/C=C/C2=NN(C)C(=O)CC2)cc1,–,153,–,78,–,4.5
COc1cc(-c2nc3ccc(N4CCN(C)CC4)cc3[nH]2)cc(OC)c1OC,–,–,–,–,–,–
CN(C)c1ccc2c(c1)OC(N)=C(C#N)C2c1cccc(F)c1 (centres undefined),–,–,·,–,–,5
Cc1[nH]n(-c2ccccc2)c(=O)c1C=NC1CCCCC1,–,–,–,–,–,6.1
CCCNC(=O)c1noc2c1CCc1cc(OC)ccc1-2,–,159.5,–,78.5,–,6.07
CCOC(=O)c1[nH]c2ccc(C)cc2c1N,–,–,·,51,–,3.5

# Source: PubChem (several laboratories)
